Assay results: ChEMBL document CHEMBL3351903, “A potent HDAC inhibitor, 1-alaninechlamydocin, from a Tolypocladium sp. induces G2/M cell cycle arrest and apoptosis in MIA PaCa-2 cells” (J Nat Prod, 2014)
Active and inactive are the calls of the source. No cut-off for these calls is given here. Where a SMILES comes first, the peptide text is derived from it. [ ]: non-standard residue; d: D form. ξ: configuration not given here. Aoe(9ξ) = N[C@@H](CCCCCC(=O)C1CO1)C(=O)O; dPip = O=C(O)[C@H]1CCCCN1

Columns and labels:
[1] = biological target: Histone deacetylase (Homo sapiens) (UniProt Q13547+O15379+Q9UBN7+Q92769+Q9UQL6+Q8WUI4+Q9BY41+Q96DB2+P56524+Q9UKV0+Q969S8); assay: Inhibition of HDAC in human HeLa cell lysates after 30 mins by fluorescence based assay; type: protein assay
Summary of the method: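 Fluorometric kit assay using HeLa cell lysate with 100 μM acetylated substrate in assay buffer. Compound added at 20-fold stock, 30 min at 30 °C. Developer then releases the fluorophore from deacetylated substrate; read at ex 355/em 460 nm. Triplicate wells normalized to signal without inhibitor; IC50 by nonlinear regression.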

MIA PaCa-2 [2] = assay: Induction of cell cycle arrest in human MIAPaCa2 cells assessed as accumulation at G1 phase at 20 nM after 20 hrs by propidium iodide staining based flow cytometry (reference value: 50.2%); type: functional
Summary of the method: (§1)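 MIA PaCa-2 cells exposed 20 h to 8 or 20 nM, with vehicle-treated cells as comparison. Cells stained with propidium iodide and analysed by flow cytometry. Cell cycle phase distributions calculated by modelling software.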

MIA PaCa-2 [3] = assay: Antiproliferative activity against human MIAPaCa2 cells exposed to 25 nM compound incubated in human serum for 5 to 30 mins measured after 48 hrs by MTT assay; type: functional, cell-based
Summary of the method: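 Compound DMSO stock mixed 1:10 with human type AB serum and held at room temperature for 5, 10, 15 or 30 min. Aliquots then added to 5000 MIA PaCa-2 cells per well, 25 nM final. Cells grown 48 h, then viability read by MTT.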

MIA PaCa-2 [4] = assay: Induction of cell cycle arrest in human MIAPaCa2 cells assessed as accumulation at S phase at 8 nM after 20 hrs by propidium iodide staining based flow cytometry (reference value: 30.6%); type: functional; summary of the method: as §1
MIA PaCa-2 [5] = assay: Induction of PARP cleavage in human MIAPaCa2 cells at 8 nM after 20 hrs by SDS-PAGE and immunoblotting; type: functional, cell-based
Summary of the method: (§2)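 MIA PaCa-2 cells treated 20 h with vehicle, 8 or 20 nM. Total cell lysates run on SDS-PAGE and immunoblotted with a PARP antibody recognizing full-length and cleaved forms. Detection by HRP-conjugated secondary antibody.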

[6] = (§3) Antiproliferative activity against human MIAPaCa2 cells after 48 hrs by MTT assay; type: functional; conditions: MIA PaCa-2, 48 h
Summary of the method: (§4)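 Cells held in RPMI with 5% FetalClone III and penicillin/streptomycin (50 U/mL, 50 μg/mL); hTERT-HPNE also given 10 ng/mL recombinant human EGF; used within 3 months of thaw. 48 h compound exposure, DMSO ≤1% final, then MTT.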

MIA PaCa-2 [7] = assay: Induction of PARP cleavage in human MIAPaCa2 cells at 20 nM after 20 hrs by SDS-PAGE and immunoblotting; type: functional, cell-based; summary of the method: as §2
[8] = Antiproliferative activity against human PANC1 cells after 48 hrs by MTT assay; type: functional; conditions: PANC-1, 48 h; for CC50: read-out: LC50 (the source's name); summary of the method: as §4
[9] = Antiproliferative activity against hTERT expressing immortalized human HPNE cells after 48 hrs by MTT assay; type: functional; conditions: for CC50: read-out: LC50 (the source's name); summary of the method: as §4
MIA PaCa-2 [10] = assay: as §3; type: functional; summary of the method: as §4
[11] = Half life in freshly prepared rat serum; type: ADME, cell-free
[12] = Half life in rat whole blood; type: ADME, tissue-based

With `C[C@@H]1NC(=O)[C@H](CCCCCC(=O)[C@@H]2CO2)NC(=O)[C@H]2CCCN2C(=O)[C@H](Cc2ccccc2)NC1=O` the inhibition [1] was “Dose-dependent effect”, the Activity (MIA PaCa-2 [2]) was 19.6% and the inhibition (MIA PaCa-2 [3]) was “Active”. For the same molecule, the Activity (MIA PaCa-2 [4]) was 34.6%, the Activity (MIA PaCa-2 [5]) was “Active” and the TGI [6] was 0.0088 µM. For the same molecule, the Activity (MIA PaCa-2 [7]) was “Active”, the TGI [8] was 0.05 µM and the CC50 [8] was over 10 µM. For the same molecule, the TGI [9] was 0.66 µM and the CC50 [9] was over 10 µM.
In the case of `CCC(=O)CCCCC[C@@H]1NC(=O)[C@H]2CCCCN2C(=O)[C@H]([C@@H](C)CC)NC(=O)[C@H](Cc2cn(OC)c3ccccc23)NC1=O`, the “growth inhibition (GI)” value (MIA PaCa-2 [10]) is reported as “Active”.
In the case of `O=C(CCCCCCC(=O)Nc1ccccc1)NO` [VORINOSTAT], the CC50 ([6]; read-out: LC50 (the source's name)) is reported as 4.85 µM, the CC50 [8] is reported as over 10 µM and the TGI [9] is reported as over 10 µM. It also gave a CC50 [9] of over 10 µM.
In the case of `O=C(CCCCC[C@@H]1NC(=O)[C@H]2CCCCN2C(=O)[C@H](Cc2ccccc2)NC(=O)[C@H](Cc2ccccc2)NC1=O)C1CO1` (some centres undefined) (cyclo(FF[dPip][Aoe(9ξ)])), the “growth inhibition (GI)” value (MIA PaCa-2 [10]) is reported as “Active”.
Work on `CC1(C)NC(=O)[C@H](CCCCCC(=O)[C@H]2CO2)NC(=O)[C@H]2CCCN2C(=O)[C@H](Cc2ccccc2)NC1=O` [CHLAMYDOCIN] yielded a half-life [11] of 8.7 min and a half-life [12] of 0.68 to 3.6 min.
